Compound activity as filed in PubChem.
TAAR1 antagonist: antagonists of human TAAR1 | CHO RD-HGA16 TAAR1, Fluo-8 calcium fluorescence, antagonist | inhibition, % at 3 µM | 1.5% of 360,000 active | AID 624466;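 active = inhibition above a per-plate cutoff, the mean inhibition of test compounds on that plate plus 3 SD, cut at about 49% in these data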;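 note: 0% = DMSO plus EC80 beta-PEA response and 100% = DMSO alone without agonist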
Target sequence (Q96RJ0 whole entry, looked up): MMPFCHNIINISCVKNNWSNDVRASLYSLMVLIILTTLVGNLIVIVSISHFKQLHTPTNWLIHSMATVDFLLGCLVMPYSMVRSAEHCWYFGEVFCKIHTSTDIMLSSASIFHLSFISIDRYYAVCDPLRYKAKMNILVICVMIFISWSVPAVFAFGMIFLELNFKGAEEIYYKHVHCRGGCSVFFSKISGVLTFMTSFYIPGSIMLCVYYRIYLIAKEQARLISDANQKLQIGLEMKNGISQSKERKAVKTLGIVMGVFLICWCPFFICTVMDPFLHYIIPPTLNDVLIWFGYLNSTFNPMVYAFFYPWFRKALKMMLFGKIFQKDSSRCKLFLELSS
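Material: RD-HGA16 CHO cells with stable hTAAR1 and Gα16; Dosing: single nominal final test compound concentration of 3 µM; Schedule: seeding 17-24 h prior, 75-min 37 °C, 30-min RT dye loading; Detection: kinetic Fluo-8 calcium fluorescence measurement; Measure: % inhibition from peak post-agonist over basal fluorescence ratio; Benchmarks: vehicle and agonist controls.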
CHRM1 antagonist: antagonists of human M1 muscarinic receptor; P11229; CHO-K1 hM1, Fluo-8 calcium fluorescence, ACh EC80 antagonist; inhibition, % at 3 µM; 1.3% of 360,000 active;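 active = percent inhibition above its own plate's cutoff, namely the mean of that plate's compound wells plus 3 SD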;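 note: peak over basal fluorescence ratio during 140 s after agonist addition; 0% = ACh EC80 plus DMSO and 100% = DMSO alone without agonist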
M1 PAM: human CHRM1 positive allosteric modulation | P11229 | CHO-K1 hM1, Fluo-8 calcium fluorescence, ACh EC20; 0% = ACh EC20, 100% = maximal ACh | activation, % at 3 µM | 0.088% of 360,000 active | AID 588819; in the data active = activation above about 19%, passing the limit was not always enough
M1 ag: activates human CHRM1 receptor | activation, % at 3 µM | AID 588814 | 0.33% of 360,000 active | CHO-K1 hM1, Fluo-8 calcium fluorescence, agonist mode; 0% DMSO, 100% acetylcholine EC100;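 active = activation above the run's mean compound activation plus 3 SD, cut at about 16% in these data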;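 note: peak over basal fluorescence ratio within a 140 s kinetic read after compound addition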
TAAR1 agonist: human TAAR1 agonism | Q96RJ0 | CHO RD-HGA16 TAAR1, Fluo-8 calcium fluorescence; vehicle wells 0%, saturating PEA agonist 100% | activation, % at 3 µM | 0.99% of 360,000 active | AID 624467;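 active = activation above the mean activation of all test compounds in the run plus 3 SD, cut at about 38% in these data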
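Assay system: CHO-derived RD-HGA16 cells with stable Gα16 and human TAAR1; timing: 17-24 h seeding, 75 min 37 °C dye, 30 min RT; read-out: % activation from peak over basal fluorescence ratio, DMSO-to-PEA scaled; measured by: kinetic Fluo-8 calcium fluorescence; benchmarks: low control DMSO, high control PEA (EC100); doses: 3 µM single concentration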
The depositor's hits bear a star; nt = no result shown. A selection: hits, their analogues and other compounds. The true share with any hit is near 3.4%.

SMILES | TAAR1 antagonist | CHRM1 antagonist | M1 PAM | M1 ag | TAAR1 agonist
Fc1cccc(Cc2c(-c3ccccc3)nc3c(Cl)cc(C(F)(F)F)cn23)c1 | -14 | -20 | 3 | -1 | 0
CC(C)CNC(=O)COC(=O)c1c2c(nc3ccccc13)/C(=C\c1cccs1)CC2 | 50* | 2 | -7 | -7 | 0
CCC(C)NC(=O)c1ccc(CN2CCc3ccccc3C2)cc1 (stereo unspecified) | 0 | 65* | -26 | -9 | 0
CN(C)CCC(Oc1ccccc1OCc1ccccc1)c1ccccc1 (stereo unspecified) | -24 | 46* | -21 | 1 | 9
O=C(NCc1cccnc1)c1ccc(N2CCOCC2)c([N+](=O)[O-])c1 | -14 | -4 | 7 | -7 | 3
CN(C)C1=NC[C@H](Cc2ccccc2)N1CCCCc1ccccc1 | 6 | 34* | -23 | -9 | 22
O=C(O)CCCNC(=O)/C(=C\C=C\c1ccccc1)NC(=O)c1ccccc1Cl | -2 | -5 | 0 | -5 | 1
N#Cc1ccc(OCCCN2CCC(C(O)(C3=CCCC3)c3ccccc3)CC2)cc1 (stereo unspecified) | 3 | nt | nt | nt | 19
O=C(/C=C\c1cn(-c2ccccc2)nc1-c1ccccc1)Nc1nccs1 | 51* | 4 | -2 | -2 | 2
COCC1CN(CCc2ccc(F)cc2)S(=O)(=O)c2c(F)cccc2O1 (stereo unspecified) | -3 | nt | nt | nt | 5
O=C(NC1CCCCC1)C(c1ccnc2ccccc12)N1CCc2ccccc2C1 (stereo unspecified) | -10 | -23 | 0 | -5 | 8
O=C(Nc1nc(-c2ccc(S(=O)(=O)N3CCCC3)cc2)cs1)C1COc2ccccc2O1 (stereo unspecified) | 57* | 0 | -7 | 0 | 23
CC(=O)c1cccc(CN2CCCC(C(=O)c3ccc4c(c3)OCO4)C2)c1 (stereo unspecified) | -17 | 72* | -26 | -10 | 2
O=C(Cc1ccc(Cl)cc1)Nc1ccc(Br)cc1 | 32 | 0 | 0 | -2 | 40*
CCN1/C(=C2\C(=O)N(c3ccccc3)N=C2C)C=Cc2cc(C)ccc21 | -3 | 11 | -14 | 20* | 2
COC(=O)c1ccc(CN2CCN(C(C)C)C(CCO)C2)cc1 (stereo unspecified) | -1 | 30 | -17 | -9 | 0
CCC(C(=O)c1ccc2ncccc2c1)c1ccccc1 (stereo unspecified) | -14 | 35* | -27 | -10 | 16
CCCCCCCCCCCCCCCC[n+]1cccc2ccccc21 | 20 | 47* | -25 | -13 | 35
O=C(Nc1nc2ccccc2s1)c1ccc2sc([C@H]3C[C@H](O)[C@@H](CO)O3)nc2c1 | 50* | 1 | 1 | 4 | 10
COC(=O)C1=C(C)N(Cc2cccc(C(F)(F)F)c2)C(=NCc2ccc(OC)cc2)NC1c1ccc(Cl)cc1 (stereo unspecified) | 43 | nt | nt | nt | 29
O=c1[nH]c(Cc2ccccn2)nc2scc(-c3ccc(Cl)cc3)c12 | -30 | -5 | 5 | 26* | -1
CN(C)C/C=C/C(O)(c1ccccc1)c1ccccc1 | 1 | 97* | -26 | -7 | 1
CN(CC(=O)Nc1cccc(F)c1)CC(=O)Nc1cccc(S(=O)(=O)N(C)c2ccccc2)c1 | 63* | 17 | -8 | -3 | 26
O=C(c1c[nH]c2ccccc12)C(O)C(c1ccccc1)N1CCOCC1 (stereo unspecified) | 1 | -6 | 7 | -3 | 9
N#Cc1c(NCCCO)nc(NCc2ccccc2)c2c1CCN(Cc1ccccc1)C2 | 55* | 17 | -9 | -1 | 17
Cc1ccccc1CSCC1Nc2ccc(C(=O)NCCc3ccccc3)cc2NC1=O (stereo unspecified) | -15 | -10 | 5 | -1 | 9
COc1ccc(-c2nnc(NC(=O)C(C)C)s2)c(OC)c1 | -8 | 39* | -10 | -1 | 7
Cc1cccc(C)c1NC(=O)CN(C)C(=O)c1cccc(S(=O)(=O)N2CCN(c3ccccc3)CC2)c1 | -1 | -10 | 3 | -2 | 0
CCCc1cc(=O)[nH]c2nnc(SCC(=O)Nc3cccc(NC(C)=O)c3)n12 | -16 | 2 | 16 | 20* | 2
